According to publication PMC6096382 (Theranostics, 2018):

Test system: human sural nerve
Format: binding
Conditions: topical 100 µM on human nerve sections from multiple patients
Method in brief: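 Human peripheral nerve from nerve-resection patients, cut as 10 µm unfixed sections, humidified 30 min. Test compound in 0.5X HBSS applied topically and incubated 30 min in a humidified chamber. Carboxyfluorescein served as the free-dye control. Sections were washed twice with 0.5X HBSS and once with PBS, then coverslipped and imaged at once on a dissecting scope or confocal (488 nm excitation, 515/25 nm emission, 10x air objective).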

binding of free dye control to human nerve: only weak non-specific binding
Substance: carboxyfluorescein
